Compound activity deposited in PubChem BioAssay by The Scripps Research Institute Molecular Screening Center.
M1 ag = human M1 muscarinic receptor agonists, primary screen, Fluo-8 calcium fluorescence, CHO-K1 cells, HTS; Muscarinic acetylcholine receptor M1 (Homo sapiens), P11229; CHO-K1 hM1, agonist mode; 0% DMSO, 100% acetylcholine EC100; activation, % at 3 µM; 360,000 compounds, 0.33% hits;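 active means activation above the run's mean compound activation plus 3 SD, cut at about 16% in these data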;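 further: peak over basal fluorescence ratio within a 140 s kinetic read after compound addition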
TAAR1 ag = human TAAR1 agonists, primary screen, Fluo-8 calcium fluorescence, CHO RD-HGA16 cells; AID 624467, 2012; vehicle wells 0%, saturating PEA agonist 100%; 360,000 compounds, 0.99% hits; activation, % at 3 µM; Trace amine-associated receptor 1 (Homo sapiens), Q96RJ0;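 active means activation above the mean activation of all test compounds in the run plus 3 SD, cut at about 38% in these data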
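System: CHO-derived RD-HGA16 cells with stable Gα16 and human TAAR1. Times: 17-24 h plating, Fluo-8 75 min 37 °C, 30 min RT. Measured by: calcium-sensitive Fluo-8 signal, excitation 470-495, emission 515-575 nm. Read-out basis: % activation relative to PEA EC100 response. Control set: DMSO and PEA EC100. Repeats: no replicates (n 1).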
m5-HT2A agonist = mouse Htr2a agonists via beta-arrestin recruitment, primary screen, cell-based, luminescence; 360,000 compounds, 0.66% hits; CHO-K1 mHTR2A beta-arrestin complementation; percent of 30 µM serotonin response; 5-hydroxytryptamine receptor 2A (Mus musculus), P35363; activation, % at 7.6 µM;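 active means activation above a run cutoff, the mean activation of all tested compounds plus 3 SD, cut at about 14% in these data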;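 further: 0% = plate median of compound wells and 100% = 30 µM serotonin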
Target sequence (P35363 whole entry, looked up): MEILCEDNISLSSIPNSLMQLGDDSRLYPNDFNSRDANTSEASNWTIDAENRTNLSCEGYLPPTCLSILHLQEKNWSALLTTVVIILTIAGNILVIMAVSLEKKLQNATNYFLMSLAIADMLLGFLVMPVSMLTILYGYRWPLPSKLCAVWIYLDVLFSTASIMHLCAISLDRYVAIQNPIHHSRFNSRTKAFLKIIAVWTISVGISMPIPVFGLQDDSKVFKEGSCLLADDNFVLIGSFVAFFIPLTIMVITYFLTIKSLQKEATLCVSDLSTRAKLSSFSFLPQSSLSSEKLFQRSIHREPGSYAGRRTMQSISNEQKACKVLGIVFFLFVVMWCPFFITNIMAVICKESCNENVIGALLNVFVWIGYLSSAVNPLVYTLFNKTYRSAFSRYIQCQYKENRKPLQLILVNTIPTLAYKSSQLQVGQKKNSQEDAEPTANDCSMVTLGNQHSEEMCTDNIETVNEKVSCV
CHRM1 PAM = human M1 muscarinic receptor positive allosteric modulators, primary screen, CHO-K1 cells, Fluo-8 calcium fluorescence, 1536-well; AID 588819, 2011; activation, % at 3 µM; 360,000 compounds, 0.088% hits; CHO-K1 hM1, ACh EC20; 0% = ACh EC20, 100% = maximal ACh; Muscarinic acetylcholine receptor M1 (Homo sapiens), P11229; in the data active means activation above about 19%, passing the limit was not always enough
M1 antag = human M1 muscarinic receptor antagonists, primary screen, CHO-K1 cells, Fluo-8 calcium fluorescence, 1536-well. Muscarinic acetylcholine receptor M1 (Homo sapiens), P11229. CHO-K1 hM1, ACh EC80 antagonist. inhibition, % at 3 µM. 360,000 compounds, 1.3% hits;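 active means percent inhibition above its own plate's cutoff, namely the mean of that plate's compound wells plus 3 SD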;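 further: peak over basal fluorescence ratio during 140 s after agonist addition; 0% = ACh EC80 plus DMSO and 100% = DMSO alone without agonist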
TAAR1 antag = human TAAR1 antagonists, primary screen, Fluo-8 calcium fluorescence, CHO RD-HGA16 cells; Trace amine-associated receptor 1 (Homo sapiens), Q96RJ0; antagonist; inhibition, % at 3 µM; 360,000 compounds, 1.5% hits;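 active means inhibition above a per-plate cutoff, the mean inhibition of test compounds on that plate plus 3 SD, cut at about 49% in these data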;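 further: 0% = DMSO plus EC80 beta-PEA response and 100% = DMSO alone without agonist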
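Test system: RD-HGA16 CHO cells with stable hTAAR1 and Gα16 / Probe or stimulus: EC80 β-phenethylamine stimulus / Times: seeding 17-24 h prior, 75-min 37 °C, 30-min RT dye loading / Detection: Fluo-8 calcium-sensitive fluorescence / Read-out basis: % inhibition scaled between DMSO and EC80 PEA controls / Repeats: singlicate, one well per test compound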
TAAR1 nonsel count = nonselective antagonists in TAAR1 counter-screen cells, counter-screen for hTAAR1 antagonist project, cell-based, fluorescence, calcium. 2,400 compounds, 77% hits. shares compounds with TAAR1 antag. counterscreen cell line, antagonist mode. inhibition, % at 3 µM; in the data active means inhibition above about 22%;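 further: CHO-Ga16 host cells stimulated with ATP at an EC80 level; 0% = agonist EC80 plus vehicle and 100% = vehicle without agonist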
TAAR1 antag conf = human TAAR1 antagonists, retest of hits, confirmation, cell-based, fluorescence | shares compounds with TAAR1 antag | TAAR1-expressing cells, fluorescence antagonist read-out | inhibition, % at 3 µM | 2,400 compounds, 40% hits | AID 651785, 2012; in the data active means inhibition above about 49%;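 further: CHO-Ga16 host cells challenged with agonist PEA near its EC80; 0% = agonist at EC80 plus vehicle and 100% = vehicle with no agonist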
Ga16 nonsel ag = calcium activation in Ga16-expressing cells, counter-screen for TAAR1 antagonist project, cell-based, fluorescence; shares compounds with TAAR1 antag; agonist counterscreen; 2,400 compounds, 18% hits; activation, % at 3 µM; in the data active means activation above about 12%;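 further: 0% = vehicle wells and 100% = saturating stimulus response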
TAAR1 ag count = TAAR1 activation by candidate antagonists – cell-based, fluorescence, counter-screen for TAAR1 antagonist project; shares compounds with TAAR1 antag; hTAAR1 cell line, agonist mode; activation, % at 3 µM; 2,400 compounds, 2% hits; AID 651955, 2012; in the data active means activation above about 37%;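 further: CHO cells stably expressing TAAR1 with calcium dye readout; 0% = DMSO vehicle and 100% = full agonist response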
The depositor's hits bear a star; x = no result given. In the library only some 3.9% were active in any assay of this set; here they are far more common.

SMILES | M1 ag | TAAR1 ag | m5-HT2A agonist | CHRM1 PAM | M1 antag | TAAR1 antag | TAAR1 nonsel count | TAAR1 antag conf | Ga16 nonsel ag | TAAR1 ag count
COc1cc(C)c(C(=O)Oc2cc(C)c(C(=O)O)c(O)c2C)c(O)c1C | -13 | -3 | 6 | -10 | 2 | 80* | 48* | 53* | 0 | -3
CC(=O)c1c[nH]c(C(=O)NC2CCCCCC2)c1 | -1 | 0 | -1 | 3 | 3 | -24 | x | x | x | x
COc1ccc(C(=O)CCC(=O)NCCc2c[nH]c3ccccc23)cc1 | -2 | 5 | -4 | 12 | -14 | 8 | x | x | x | x
CCOC(=O)c1ccccc1NC(=O)COC(=O)c1cc([N+](=O)[O-])ccc1N1CCOCC1 | -5 | 1 | 4 | 1 | 14 | 59* | 27* | 30 | 7 | 3
O=C(NCCO)c1cccc(Nc2nc(-c3ccccc3)c3cc(Cl)ccc3n2)c1 | -2 | 10 | 6 | -1 | 8 | 49* | 30* | 37 | 5 | 14
COc1ccc(NC(=O)CSCC(=O)N(C)Cc2ccc3c(c2)OCCO3)cc1 | 0 | 4 | -4 | 9 | -6 | -5 | x | x | x | x
CCC(=O)N1CCN(c2ccc(-n3c(=O)ccc4cnc5ccc(-c6cnc7ccccc7c6)cc5c43)cc2C(F)(F)F)CC1 | x | 7 | x | x | x | 50* | 21 | 34 | 7 | 7
CCN=C1SC(C(=O)Nc2ccc(OCC)cc2)CC(=O)N1CC (configuration not stated) | 2 | 24 | -1 | -13 | 17 | 47 | x | x | x | x
O=C(COc1ccccc1)Nc1cccc(-c2nn[nH]n2)c1 | -3 | -1 | 6 | 7 | -12 | 5 | x | x | x | x
CCc1ccc(S(=O)(=O)Nc2ccc(O)c3c(=O)cc(-c4ccccc4Cl)oc23)cc1 | -3 | 14 | -3 | 4 | -12 | 61* | 4 | 25 | 7 | 16
c1ccc(SCc2cn(C[C@H]3CC[C@@H]([C@@H]4CC[C@H](Cn5cc(CSc6ccccc6)nn5)O4)O3)nn2)cc1 | -5 | 32 | 0 | -21 | 22 | 71* | 37* | 56* | 14* | 12
COc1cc(C(=O)N/N=C/c2ccc(OC(=O)c3ccccc3Cl)cc2)ccc1O | 10 | 13 | 1 | 0 | 20 | 80* | 30* | 58* | 11 | 35
O=C(NNC(=O)c1cc(-c2ccccc2)nc2ccccc12)Nc1cccc(Cl)c1 | -1 | 10 | -3 | -11 | 25* | 80* | 39* | 57* | 8 | 6
Cc1ccc(N2C(=O)c3cccc4c(C(=O)O)ccc(c34)C2=O)cc1 | x | 2 | x | x | x | 6 | x | x | x | x
COc1ccc(Cl)cc1NC(=O)COC(=O)/C=C/c1c(C)nn(C2CCS(=O)(=O)C2)c1Cl (configuration not stated) | -2 | 16 | 4 | 3 | -5 | 53* | 42* | 41 | 13* | 13
CCOC(=O)C1=C(C(=O)OCC)C2N(Cc3ccc(C#N)cc3)c3ccccc3[C@@]23C[C@@H](C(=O)OC)N(S(=O)(=O)c2cccs2)C3=N1 (some centres not stated) | x | 1 | x | x | x | -13 | x | x | x | x
